Screens: PubChem BioAssay, The Scripps Research Institute Molecular Screening Center
Only some compounds are listed: those with a hit (about 1.9% of all), similar ones and a draw of the others.
CHRM4 agonist – agonists of human muscarinic M4 receptor (CHRM4) | P08173 | CHO-K1 hM4/Gqi5, Fluo-8 calcium fluorescence; vehicle 0%, full acetylcholine response 100% | activation, % at 3 µM | 0.14% of 360,000 active;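 active means activation above the run mean over all test wells plus 3 SD, cut at about 32% in these data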;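 further: peak over basal fluorescence ratio per well then scaled between controls; 0% = DMSO wells and 100% = acetylcholine at EC100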
M5 ag – CHRM5 agonism in calcium assay | 0.19% of 360,000 active | activation, % at 3 µM | P08912 | CHO-K1 hM5 cells, Fluo-8 calcium fluorescence; 0% DMSO wells, 100% maximal acetylcholine response | AID 624037;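 active means activation above the run's mean over test compounds plus 3 SD, cut at about 23% in these data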;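 further: signal is peak over basal fluorescence ratio across the kinetic read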
Target sequence (P08912 whole entry, looked up): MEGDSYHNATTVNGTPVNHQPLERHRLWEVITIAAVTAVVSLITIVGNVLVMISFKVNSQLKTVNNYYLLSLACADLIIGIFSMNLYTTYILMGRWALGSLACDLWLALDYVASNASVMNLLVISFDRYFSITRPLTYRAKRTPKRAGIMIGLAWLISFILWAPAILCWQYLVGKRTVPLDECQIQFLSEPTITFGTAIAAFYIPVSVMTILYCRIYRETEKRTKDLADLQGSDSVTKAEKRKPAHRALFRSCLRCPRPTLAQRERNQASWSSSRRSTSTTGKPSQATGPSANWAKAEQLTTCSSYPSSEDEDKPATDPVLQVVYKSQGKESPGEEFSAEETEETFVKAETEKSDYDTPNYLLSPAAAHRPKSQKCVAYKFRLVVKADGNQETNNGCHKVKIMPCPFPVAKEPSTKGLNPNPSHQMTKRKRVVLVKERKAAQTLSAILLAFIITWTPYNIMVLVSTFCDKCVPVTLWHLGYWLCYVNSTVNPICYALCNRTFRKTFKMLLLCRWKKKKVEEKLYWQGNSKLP
CHRM5 PAM – CHRM5 positive allosteric modulation; P08912; CHO-K1 hM5, Fluo-8 calcium, ACh EC20 PAM; 0% = ACh EC20, 100% = ACh EC100; activation, % at 3 µM; 0.3% of 360,000 active;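 active means activation above the run cutoff, the mean activation of all test compounds plus 3 SD, cut at about 18% in these data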
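Assay system: CHO-K1 hM5 cells. Also added: acetylcholine at EC20 concentration, added after compound. Dosing: 3 µM, single dose. Times: compound preincubation 140 s before EC20 acetylcholine addition. Signal: Fluo-8 calcium fluorescence. Measure: % activation relative to EC20 and EC100 ACh responses. Repeats: singlicate, one well per test compound.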
CHRM5 antagonist – CHRM5 antagonism in calcium assay | 0.59% of 360,000 active | P08912 | CHO-hM5 cells, Fluo-8 calcium fluorescence, ACh EC80 | AID 624040 | inhibition, % at 3 µM;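 active means inhibition above a per-plate cutoff, the mean of that plate's test compounds plus 3 SD, cut at about 27% in these data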;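 further: 0% = acetylcholine EC80 with DMSO and 100% = DMSO without agonist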
CHRM4 antagonist – CHRM4 antagonism in calcium assay. P08173. CHO-hM4 cells, ACh EC80, Fluo-8 calcium fluorescence. inhibition, % at 3 µM. 0.73% of 360,000 active;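 active means inhibition above its plate's cutoff, the mean inhibition of sample wells plus 3 SD, cut at about 27% in these data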;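 further: 0% = acetylcholine EC80 with DMSO and 100% = DMSO without agonist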
M4 PAM – positive allosteric modulators of human muscarinic M4 receptor; P08173; CHO-K1 hM4/Gqi5, Fluo-8 calcium fluorescence, ACh EC20; 0% = ACh EC20, 100% = maximal ACh; activation, % at 3 µM; 0.4% of 360,000 active; AID 624126;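 active means activation above its plate's cutoff, the mean activation of sample wells plus 3 SD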
Active calls of the source: *.

SMILES	CHRM4 agonist	M5 ag	CHRM5 PAM	CHRM5 antagonist	CHRM4 antagonist	M4 PAM
O=C(Nc1ccc(S(=O)(=O)N2CCCC2)cc1)c1ccc(CN2CCc3ccccc3C2)cc1	13.8	2.2	-13.2	17.7	31.8*	-14.8
CC(C)(C)c1ccc(NC(=O)Nc2ccc(F)cc2)cc1	31.3	1.8	-16.2	78.7*	51.5*	-20.4
CCCN(CC#CC(O)(c1ccccc1)c1cccnc1)CCC (stereo not given)	0.1	-10.7	-9.9	-3.6	4.9	-5.5
COc1cc(/C=C/C(=O)OCC(=O)c2ccc(OC(F)F)cc2)ccc1O	11.7	27.0*	-10.3	3.8	1.1	-2.6
Cc1cccc(-n2c(-c3ccncc3)n[nH]c2=S)c1	0.2	-0.5	3.0	-3.8	-4.7	17.0*
COc1cc(/C=C2/SC(=S)N(Cc3ccccc3)C2=O)ccc1OCC(=O)O	1.4	9.3	4.5	-12.0	-6.7	0.6
O=C(CN1CCCC1)N1c2ccccc2Sc2ccc(C(F)(F)F)cc21	0.8	-11.7	-15.7	98.8*	95.1*	-22.2
OC(CCN1CCCCC1)(c1ccccc1)C1C[C@@H]2C=C[C@H]1C2 (stereo not given in full)	0.8	-1.5	-18.3	98.2*	99.2*	-17.4
CCCc1ncc(C(O)(c2ccccc2)c2ccc(C)cc2)n1C (stereo not given)	2.8	-8.8	-18.9	73.2*	50.2*	-18.8
COc1ccc(CCNc2ncnc3[nH]ncc23)cc1OC	6.7	2.4	-1.5	-1.9	-14.6	3.0
CC(=O)c1ccc(Nc2nc3ccccc3nc2NS(=O)(=O)c2cccs2)cc1	1.8	-1.6	-5.6	5.2	-4.5	-2.6
CCN(CC)C(=O)C1=C(C)N(Cc2ccc(OC)cc2)C(=O)C(CC(=O)NCC2CCCCC2)C1 (stereo not given)	-0.5	-2.3	-1.9	5.7	-10.5	1.6
COc1cc(CNCCc2ccccc2)cc(Cl)c1OCc1ccccc1	20.6	4.8	2.7	3.9	27.3*	-15.3
Cc1ccccc1OCCn1cnc2c(N)ncnc21	4.6	3.3	-3.4	4.4	2.2	16.5*
Cc1cc(C)cc(CC(=O)N2CCC2(C)C(=O)NS(=O)(=O)Cc2ccccc2)c1 (stereo not given)	0.5	-0.8	1.9	-3.6	-7.0	1.3
COc1ccc(OC)c(NC(=O)NNC(=O)COc2ccc(-c3ccccc3)cc2)c1	0.7	-1.3	9.2	-18.7	2.2	-1.7
CCOC(=O)C(NC(=O)c1ccccc1)(OCC1(CC)COC1)C(F)(F)F (stereo not given)	0.2	-1.9	-1.2	-1.1	-3.5	-5.1
O=C(O)CN1C(=O)CSc2ccccc21	0.6	-0.8	1.2	6.5	-1.7	7.0
O=C(Nc1nncs1)C1CCCC1	1.4	5.5	18.5*	-9.4	-7.6	-1.8
COc1cccc(-c2ccc(=O)n(CC(=O)Nc3ccc(C(=O)N4CCCC4)cc3)n2)c1	-1.1	-6.1	19.3*	-1.3	-3.8	9.2
CC1=CC2=NC(=O)/C(=C/c3coc4ccc(Cl)cc4c3=O)C(=N)N2O1	44.9*	83.1*	-29.2	40.5*	23.3	-13.8
O=C(Nc1cccc2c1CCCC2)c1cc(C2CCCCN2C(=O)CCCc2ccccc2)on1 (stereo not given)	-0.3	-1.6	-0.3	-3.2	-4.8	1.1
O=S1(=O)CC(N2CCN(CC3CC3)CC2)CN1Cc1ccccc1 (stereo not given)	0.6	-2.0	4.5	-2.3	3.1	-5.7
CC1(c2ccc(OC(F)F)cc2)NC(=O)N(CC(=O)Nc2cccc(F)c2)C1=O (stereo not given)	97.8*	45.4*	0.6	25.0	26.5*	-22.8
C=C(C)COc1ccc(-c2ncnc(C(F)(F)F)c2-c2ccc(OC)cc2)c(O)c1	7.5	-4.9	-14.2	24.5	25.2	-14.7
SMILES	CHRM4 agonist	M5 ag	CHRM5 PAM	CHRM5 antagonist	CHRM4 antagonist	M4 PAM
CCN1CCN(c2ccc(S(=O)(=O)N3CCCCC3)cc2NC(=O)Cc2ccc(Cl)c(Cl)c2)CC1	53.9*	28.1*	-16.9	20.3	20.7	-15.4
Cc1ccc(NC(=S)NC(NC(=O)c2ccccc2)C(Cl)(Cl)Cl)c(C)c1 (stereo not given)	7.6	5.9	-17.0	12.6	-24.3	12.1
COc1cc(/C=N/NC(=O)C2=NNC(=O)C2C)ccc1O (stereo not given)	0.5	-1.1	-3.3	5.9	-4.3	-1.2
CN(C)CC1CC/C(=C\c2ccc(O)cc2)C1=O (stereo not given)	8.0	3.1	-8.3	9.9	38.5*	-3.2
CN(CC(=O)Nc1ccc(F)cc1)C(=O)CN1C(=O)NC(CCc2ccccc2)C1=O (stereo not given)	0.6	-0.8	-2.9	-1.8	-26.3	3.1
COc1ccc2c(c1)OC[C@H]1[C@H]2N2C(=O)c3cc(Cl)ccc3NC(=O)[C@@]2(C)[C@H]1c1ccccc1	2.1	-1.0	-8.7	10.9	35.9*	-7.5
CSc1ccc(C=NNc2ccc(S(=O)(=O)Nc3ccccc3C(=O)O)cc2[N+](=O)[O-])cc1	0.3	3.1	3.4	6.8	1.1	-0.5
CC(=O)c1cccc(-c2ccnc3c2CC(C(=O)Nc2cccc(C(F)(F)F)c2)O3)c1 (stereo not given)	16.7	2.9	-7.3	-6.8	-5.0	-8.5
Cc1oc(-c2ccccc2)cc1C(=O)Nc1cccc(C(=O)O)c1	1.3	-3.7	14.2	-2.1	-4.6	42.7*
O=C(Nc1ccc(Oc2ccccc2)cc1)c1csc([C@H]2C[C@H](O)[C@@H](CO)O2)n1	17.4	8.4	-15.3	25.5	16.4	-10.2
CC(NC(=O)C1CCN(S(=O)(=O)c2cc([N+](=O)[O-])ccc2Cl)CC1)c1ccccc1 (stereo not given)	3.3	-0.6	3.6	-5.8	-4.8	4.8
NCC1OC(n2cnc3c(N)ncnc32)CC1O (stereo not given)	0.2	2.3	9.1	2.8	-1.4	3.1
CCOc1ccccc1NC(=O)CSc1nnc(NC(=O)c2ccco2)s1	0.8	-1.1	9.5	-15.9	1.9	21.8*
CCOC(=O)[C@]12CCCC=C1N(CCc1ccc(OC)c(OC)c1)C(=O)[C@H](CC(=O)N1CCSCC1)C2	6.5	3.7	1.9	4.4	-4.7	5.9
CCC(C)(C#CCN1CCCCC1)OCCC#N (stereo not given)	0.3	-8.2	-17.9	60.3*	47.1*	-16.3
CN1CCN(c2ncnc3c2ncn3[C@H]2CN(C)C[C@@H](CO)O2)CC1	0.9	0.3	-0.6	3.3	-9.6	1.9
CC(C)Cn1c(=O)oc2ccccc21	3.5	0.5	0.8	-7.0	-13.5	19.8*
CCN1/C(=c2/s/c(=C3/C(=O)N(c4ccccc4)N=C3C)n(CC)c2=O)C=Cc2ccccc21	0.7	2.1	1.1	12.1	-1.3	-6.0
O=C(c1ccccc1Nc1ccc(SC(F)F)cc1)N1CCCCC1	0.3	-3.6	6.4	0.8	20.3	36.5*
O=C(Nc1ccccc1-c1ccccc1)C1CCC1	53.7*	-3.7	-0.4	2.0	-8.9	1.7
COc1ccc(CCNC(=O)CSc2nnnn2-c2ccccc2)cc1	1.9	-2.7	42.5*	33.5*	-8.2	-4.0
Cc1ccc(-c2csc(NC(=O)c3cc([N+](=O)[O-])ccc3N3CCOCC3)n2)cc1	0.2	-2.7	-0.2	8.2	0.8	2.9
CSc1cccc(NC(=S)N(CCN(C)C)C(C)c2ccccn2)c1 (stereo not given)	6.5	-1.3	-6.3	2.6	33.3*	15.6
